From PubChem
Shown are actives, neighbours in structure and some others; about 1.9% of the full set was active somewhere.
NS3 helicase inh – inhibitors of HCV NS3 helicase, primary screen, biochemical, Cy5 molecular beacon fluorescence | Hepatitis C virus NS3 helicase | NS3 helicase DNA unwinding | inhibition, % at 10.9 µM | hit rate 0.56% among 290,000 | AID 1800, 2009;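 active = inhibition above the mean of all tested compounds plus 3 SD, set per campaign, cut at about 35% in these data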
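System: NS3 helicase fragment of HCV / Schedule: 1 h at 25 °C / Control set: DMSO alone as 0% and 110 µM thioflavine S as 100% / Reagent: Cy5/quencher beacon DNA duplex and ATP to start / Technique: Cy5 fluorescence / Replication: singlicate / Evaluation: % inhibition of end-to-start signal ratio versus controls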
PP5 primary – PP5 phosphatase inhibitors, primary screen, biochemical, fluorescence | purified PP5c, OMFP substrate fluorescence | inhibition, % at 6.7 µM | hit rate 0.18% among 320,000;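 active = inhibition above the campaign's mean inhibition across all tested compounds plus 3 SD, cut at about 9.5% in these data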
Target sequence (P53041 whole entry, looked up): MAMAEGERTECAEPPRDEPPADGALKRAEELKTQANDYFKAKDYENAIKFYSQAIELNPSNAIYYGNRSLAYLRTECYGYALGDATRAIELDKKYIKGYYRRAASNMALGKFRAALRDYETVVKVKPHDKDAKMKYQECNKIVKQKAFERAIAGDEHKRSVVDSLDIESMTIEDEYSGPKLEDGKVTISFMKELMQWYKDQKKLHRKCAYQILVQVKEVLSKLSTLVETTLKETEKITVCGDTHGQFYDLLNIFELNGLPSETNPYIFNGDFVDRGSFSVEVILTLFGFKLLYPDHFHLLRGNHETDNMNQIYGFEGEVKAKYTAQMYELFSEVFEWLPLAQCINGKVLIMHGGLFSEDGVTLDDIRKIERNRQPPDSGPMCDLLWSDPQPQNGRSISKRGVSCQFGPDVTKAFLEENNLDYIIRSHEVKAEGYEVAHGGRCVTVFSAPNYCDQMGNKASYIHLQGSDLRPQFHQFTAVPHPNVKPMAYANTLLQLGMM
HIF act – HIF pathway transcriptional activators, primary screen, cell-based, U2OS HRE-luciferase, luminescence. activation, % at 7.5 µM (by protocol). U2OS HRE-luciferase reporter; normalized: DMSO 0%, desferrioxamine 100%. hit rate 0.32% among 300,000. AID 1910, 2009;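 active = mean activation of at least 10% of the iron chelator positive control signal, with at least half of replicates also reaching 10%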
PP1 inh – PP1-alpha phosphatase inhibitors, primary screen, counter-screen for PP5 inhibitor project, biochemical, fluorescence, OMFP substrate, single point | Serine/threonine-protein phosphatase PP1-alpha catalytic subunit (Homo sapiens), P62136 | hit rate 0.9% among 320,000 | purified PP1alpha | inhibition, % at 6.7 µM;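 active = inhibition above the mean inhibition of all tested compounds plus 3 SD, computed separately for each screening campaign, cut at about 15% in these data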
DNA FID counter – compounds displacing fluorescent DNA intercalator, primary screen, artefact control for HCV NS3 helicase inhibitor project, biochemical, FID fluorescence | DNA fluorescent intercalator displacement | inhibition, % at 7.9 µM | hit rate 0.17% among 290,000; in the data active = inhibition above about 37%;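 note: higher means more ethidium bromide displaced from hairpin DNA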
PP5 inh confirm – PP5 phosphatase inhibitors, confirmation, biochemical, fluorescence, human; inhibition, % at 6.7 µM; Purified PP5, fluorogenic phosphatase substrate; shares compounds with PP5 primary; hit rate 22% among 460; in the data active = inhibition above about 9.5%
PP1 inh counter – PP1 phosphatase inhibitors, counter-screen for PP5 inhibitor project, biochemical, fluorescence, triplicate; shares compounds with PP5 primary; PP1 enzyme, fluorescent phosphatase substrate; inhibition, % at 6.7 µM; hit rate 4% among 460; AID 2355, 2010; in the data active = inhibition above about 16%
Hits are given with their value; 0 = inactive; - = no result given; ! = a repeat was not active.

SMILES	NS3 helicase inh	PP5 primary	HIF act	PP1 inh	DNA FID counter	PP5 inh confirm	PP1 inh counter
COc1cc(OC)c2c(c1)C(=O)OC2	0	0	0	0	0	-	-
CN(CC(O)CN1CCOCC1)S(=O)(=O)O (stereo not given)	0	14!	0	0	0	0	0
Oc1ccc(-c2cn3ccccc3n2)cc1	0	0	0	0	0	-	-
CCN(C(=S)Nc1ccc(C(C)=O)cc1)C1CCCCC1	0	0	0	0	0	-	-
COc1ccc(-c2ccnc3c(C(=O)O)cnn23)cc1	0	0	0	0	0	-	-
CCCN(CCC)C(=O)c1oc2ccccc2c1NC(=O)Cc1cccc(OC)c1	0	0	0	0	0	-	-
CCCCCN(C(=O)CCC(=O)OCC(=O)c1c(C)cc(C)cc1C)c1c(N)n(CCCC)c(=O)[nH]c1=O	-	0	0	0	-	-	-
COc1ccc(CN2CCNC(=O)C2CC(=O)N(C)CC2CCOCC2)cc1C (stereo not given)	0	-	0	-	0	-	-
O=C(Nc1ccc(C2CCCCC2)cc1)C1CCN(c2ncccn2)CC1	-	10	0	0	-	0	0
O=C(CSc1nnc2c(n1)[nH]c1ccc(F)cc12)Nc1ccccc1F	0	0	0	0	0	-	-
CCCCCNC(=O)CC1Nc2c3ccccc3nc(=S)n2C1=O (stereo not given)	0	9.9	0	0	0	0	0
CCCCOC(=O)Cn1c(=O)n(CC(=O)OCCCC)c2ccccc21	0	0	0	0	0	-	-
COc1ccc(C2N(S(=O)(=O)c3ccccc3)CCN2S(=O)(=O)c2ccc(C)cc2)cc1 (stereo not given)	0	10	0	0	0	0	0
Clc1cccc(OCCCCCN2CCOCC2)c1	0	10	0	0	0	0	0
CCc1cccc(C)c1NC(=O)C1C2CCC(O2)C1C(=O)O (stereo not given)	0	12	0	0	0	0	0
COc1cccc2c(=O)c3c([nH]c12)OC(C)(C)C3	-	0	0	0	-	-	-
Cc1cc(C)c2c(N)c(C(=O)Nc3ccccc3Br)sc2n1	0	0	0	0	0	-	-
COc1cccc(CSCC(=O)NCCc2ccccc2)c1OC	0	10	0	0	0	0	0
COc1cc(C(=O)OCCCN=C2NS(=O)(=O)c3ccccc32)cc(OC)c1OC	0	0	0	0	0	-	-
CCOC(=O)c1c(NC(=O)C2C3CCC(O3)C2C(=O)O)sc2c1CCCC2 (stereo not given)	0	14	0	0	0	11	0
Cc1ccc(Nc2nc(/N=C/NO)n[nH]2)cc1C	0	11	0	0	0	0	0
CCCOc1ccc(C(=O)CCC(=O)NNC(=O)c2cccs2)cc1	-	0	-	0	-	-	-
Cc1nnc(SCc2ccc(F)cc2Cl)s1	0	0	0	0	0	-	-
O=C(/C=C/c1ccccc1)C1=C(O)C(=O)N(CCO)C1c1ccc2c(c1)OCO2 (stereo not given)	0	0	0	0	0	-	-
CCNc1nc(Nc2ccc(C)c(Cl)c2)c2cnn(C)c2n1	0	10	0	0	0	0	0
SMILES	NS3 helicase inh	PP5 primary	HIF act	PP1 inh	DNA FID counter	PP5 inh confirm	PP1 inh counter
O=C(NNc1ccc(C(F)(F)F)cc1[N+](=O)[O-])c1ccc(NS(=O)(=O)c2ccc(F)cc2)cc1	0	10	0	0	0	0	0
CCOc1ccc(NC(=O)c2ccccc2OCC(=O)c2ccc(C)cc2)cc1	0	9.8	0	0	0	0	0
CCOC(=O)N1CCN(C(=O)c2cccn3c(=O)c4cc(Cl)ccc4nc23)CC1	0	11	0	0	0	0	0
CCOC(=O)Cn1c(COc2ccccc2OC)[n+](C)c2ccccc21	-	0	0	0	-	-	-
O=C1c2ccccc2C(=O)C12OC2c1cccc2ccccc12 (stereo not given)	0	10	0	0	0	35	17
O=C(O)[C@H](Cc1ccccc1)Nc1ccc([N+](=O)[O-])cn1	0	0	0	0	0	-	-
COc1ccc(C2=NS(=O)(=O)N(C)C(C(=O)NCc3ccc4c(c3)OCO4)=C2)cc1OC	0	0	0	0	0	-	-
O=C(COC(=O)C1CC2C=CC1C2)NCc1ccccc1Cl (stereo not given)	0	0	0	0	0	-	-
O=C(c1ccco1)[C@@H]1[C@@H]2C(=O)N(c3ccc(F)cc3)C(=O)[C@@H]2[C@H]2C=Cc3ccccc3N21	0	0	-	0	0	-	-
Cc1nc2c(ncn2-c2ccccc2)c(=O)n1NC(=O)CN1CCCCC1	0	13	0	0	0	0	0
Cc1cc(C)c(NC(=O)CCc2c(C)noc2C)c(C)c1	-	0	-	0	-	-	-
Cc1cc(C)cc(C(=O)NC(CC(N)=O)c2ccc(NCC3CC3)c([N+](=O)[O-])c2)c1 (stereo not given)	0	0	0	0	0	-	-
Cc1ccc(-c2c(C)sc(NC(=O)C3C4CCC(O4)C3C(=O)O)c2C(=O)OC(C)C)cc1 (stereo not given)	0	13	0	0	0	0	0
CCCc1cc(=O)[nH]c(SCC(=O)NC(=O)NC2CCCC2)n1	-	0	-	0	-	-	-
Cc1cccc(COC(=O)CCCNC(=O)c2ccc(Cl)cc2)c1	-	0	-	0	-	-	-
Nc1ccc(N=Nc2ccccc2O)c(N)c1	-	12	0	0	-	0	0
O=C1CN(c2nc(-c3cccnc3)nc3scc(-c4ccccc4)c23)CCN1	0	10	0	0	0	0	0
CC1(C)Cc2cccc(OCC(=O)Nc3cccnc3Cl)c2O1	0	16	0	0	0	0	0
COc1ccccc1C(=O)Nc1ccc(OCC(=O)N2CCCCC2C)cc1 (stereo not given)	-	0	-	0	-	-	-
CCOC(=O)c1c(C(F)(F)C(F)(F)C(F)(F)C(F)(F)F)n[nH]c1C	0	14	0	0	0	9.9	0
Cc1cc(C)cc(OCC(=O)N(C)CC(=O)Nc2ccc(Cl)c(C(F)(F)F)c2)c1	-	10	-	0	-	0	0
COC(=O)c1sc(N)c(C(=O)OC)c1COC(=O)c1c(C)noc1C	0	10	0	0	0	0	0
O=C(Nc1c(C(=O)NCc2ccco2)cnn1-c1ccccc1)c1cccc(F)c1	0	11	0	0	0	0	0
COC(=O)CCC(=O)OC1(C)C(=O)C2=CN(C3CC3)C(c3ccc(OC)cc3)=CC2=C(Br)C1=O (stereo not given)	-	11	0	0	-	37	0
Cc1ccc(C(=O)NC(C)c2ccccc2)o1 (stereo not given)	0	11	0	0	0	0	0
COc1cccc(C(=O)OCC(=O)NCCc2ccccc2)c1OC	0	0	0	0	0	-	-
COc1ccc(C(=O)Nc2cccnc2)cc1OC	0	0	0	0	0	-	-
COc1ccc(C(=O)NC2CCN(CC(=O)NCc3cccc(OC)c3)CC2)cc1	0	12	0	0	0	0	0
